Source: ChEMBL document CHEMBL5661974, “Pharmacologic characterization of a potent inhibitor of class I phosphatidylinositide 3-kinases” (Cancer Res, 2007)
The source made the active and inactive calls. The rule behind the calls is not given here.

What was measured:
U-87 MG [1] = experiment: Antitumor activity against PTEN null human U-87MG cells xenografted female Ncr model assessed as body weight loss at 70 mg/kg, ip administered daily for 14 days relative to control; conditions: time 14 day
[2] = Volume of distribution at steady state in BALB/C mouse at 2.5 mg/kg, iv by LC-MS/MS analysis; assay type: ADME, organism-based; conditions: in vivo, read-out: Vdss
How it was run: (§1)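 Female BALB/c mice, 6–8 weeks old, given 2.5 mg/kg i.v. in 10% DMSO, 0.5% Tween 20 in saline. Plasma came from serial bleeds; tissues were homogenized in 2 or 3 volumes PBS. Samples were methanol-precipitated with an analogue internal standard, then LC-MS/MS by multiple reaction monitoring against an 8-point external calibration of 2–20,000 nmol/L. Parameters came from WinNonlin noncompartmental analysis, model 201 for plasma and model 200 for tissues.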

OVCAR-3 [3] = conditions: Homo sapiens, dose 100.0 mg/kg, route ip, time 750.0 min
[4] = Toxicity in human OVCAR-3 cells xenografted female Ncr model at 15 to 30 mg/kg, ip administered daily for 15 days; assay type: organism-based; conditions: in vivo, 360 h, dose 15-30 mg/kg, time 15 day
[5] = Tmax in BALB/C mouse liver at 2.5 mg/kg, iv by LC-MS/MS analysis; assay type: ADME, organism-based
How it was run: as §1

[6] = Inhibition of recombinant human PI3K in cricetulus griseus CHO cells expressing GFP-tagged AKT1 assessed as translocation to the plasma membrane following IGF-1 stimulation by fluorescence assay
How it was run: (§2)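 CHO cells expressing GFP-tagged AKT1, AKT2, AKT3 or PDK1, held in 0.05% serum with 0.1% BSA and stimulated with 100 nmol/L IGF-1. Plasma-membrane translocation was read by automated fluorescence imaging, with IC50 from concentration-response curves; Z' above 0.5.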

[7] = Half life in BALB/C mouse plasma at 2.5 mg/kg, iv by LC-MS/MS analysis; assay type: ADME, organism-based
How it was run: as §1

[8] = Inhibition of recombinant human PI3K in cricetulus griseus CHO cells expressing GFP-tagged PDK1 assessed as translocation to the plasma membrane following IGF-1 stimulation by fluorescence assay
How it was run: as §2

Detroit 562 = experiment: Antiproliferative activity against human Detroit 562 cells harboring PI3KCA mutant assessed as cell growth inhibition incubated for 96 hrs by SRB assay; assay type: functional
[9] = Half life in BALB/C mouse spleen at 2.5 mg/kg, iv by LC-MS/MS analysis; assay type: ADME, organism-based
How it was run: as §1

[10] = Inhibition of recombinant human PI3K in cricetulus griseus CHO cells expressing GFP-tagged AKT3 assessed as translocation to the plasma membrane following IGF-1 stimulation by fluorescence assay
How it was run: as §2

U-87 MG [11] = experiment: Inhibition of recombinant PI3K in human U-87MG cells assessed as phosphorylation of GSK3beta at Ser9 at 5 times of GI50 concentration within 15 mins treatment by immunoblot analysis; assay type: cell-based
[12] = Cmax in BALB/C mouse plasma at 2.5 mg/kg, iv by LC-MS/MS analysis; assay type: ADME, organism-based
How it was run: as §1

MDA-MB-468 [13] = experiment: Antitumor activity against PTEN null human MDA-MB-468 cells xenografted female Ncr model assessed as T/C at 40 mg/kg, ip administered once a daily for 40 days relative to control; assay type: functional; conditions: time 40 day
MDA-MB-468 [14] = experiment: Antitumor activity against PTEN null human MDA-MB-468 cells xenografted female Ncr model assessed as body weight loss at 30 mg/kg, ip administered once a daily for 14 days relative to control; conditions: time 14 day
[15] = AUClast in BALB/C mouse plasma at 50 mg/kg, ip by LC-MS/MS analysis; assay type: ADME, organism-based; conditions: in vivo
How it was run: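 Female BALB/c mice, 6–8 weeks old, dosed i.p. at 50 mg/kg in 20% […] β-cyclodextrin in saline, 0.1 mL/10 g. Serial blood samples; plasma was methanol-precipitated with an analogue internal standard. LC-MS/MS multiple reaction monitoring, external calibration 2–20,000 nmol/L. Noncompartmental analysis, model 200.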

[16] = Cmax in BALB/C mouse spleen at 2.5 mg/kg, iv by LC-MS/MS analysis; assay type: ADME, organism-based
How it was run: as §1

U-87 MG [17] = experiment: Inhibition of cell migration in human U-87MG cells at 50 nmol/L incubated for 16 to 24 hrs by transwell assay relative to control; assay type: functional, U-87MG ATCC; conditions: time 16-24 hrs
MDA-MB-435 = experiment: Antitumor activity against ERB-B2 overexpressing human MDA-MB-435 cells xenografted female Ncr model assessed as T/C at 30 mg/kg, ip administered once a daily for 14 days relative to control; assay type: functional; conditions: time 14 day
[18] = AUClast in BALB/C mouse plasma at 2.5 mg/kg, iv by LC-MS/MS analysis; assay type: ADME, organism-based
How it was run: as §1

HCT-116 [19] = experiment: Antitumor activity against PIK3CA mutant human HCT-116 cells xenografted female Ncr model assessed as body weight loss at 30 mg/kg, ip administered once a daily for 14 days relative to control; conditions: time 14 day
OVCAR-3 [20] = conditions: Homo sapiens, dose 100.0 mg/kg, route ip
[21] = Half life in BALB/C mouse kidney at 2.5 mg/kg, iv by LC-MS/MS analysis; assay type: ADME, organism-based
How it was run: as §1

U-87 MG [22] = experiment: Inhibition of recombinant PI3K in human U-87MG cells assessed as phosphorylation of AKT at ser473 at 5 times of GI50 concentration within 15 mins treatment by immunoblot analysis; assay type: cell-based
[23] = Inhibition of recombinant PI3K in human U2OS cells expressing GFP-tagged FKHR assessed as redistribution of cytoplasm to the nucleus before IGF-1 stimulation by fluorescence assay; assay type: cell-based
How it was run: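 U2OS cells expressing GFP-FKHR, cultured in 0.7% serum, treated with inhibitor before IGF-1 stimulation. Nuclear redistribution of GFP was monitored by automated fluorescence imaging, and IC50 was taken from concentration-response curves; Z' above 0.5.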

MDA-MB-468 [24] = experiment: Antitumor activity against PTEN null human MDA-MB-468 cells xenografted female Ncr model assessed as body weight loss at 30 mg/kg, ip administered twice a daily for 14 days relative to control; conditions: time 14 day
PC-3 = experiment: Antitumor activity against PTEN null human PC-3 cells xenografted male Ncr model assessed as T/C at 30 mg/kg, ip administered once a daily for 14 days relative to control; assay type: functional; conditions: time 14 day
HCT-116 [25] = experiment: Antitumor activity against PIK3CA mutant human HCT-116 cells xenografted female Ncr model assessed as T/C at 30 mg/kg, ip administered once a daily for 21 days relative to control; assay type: functional; conditions: time 21 day
[26] = AUClast in BALB/C mouse spleen at 2.5 mg/kg, iv by LC-MS/MS analysis; assay type: ADME, organism-based
How it was run: as §1

U-87 MG [27] = conditions: Homo sapiens, time 4.0 hrs

Oc1cccc(-c2nc(N3CCOCC3)c3oc4ncccc4c3n2)c1 [PI-103]
Body weight loss (U-87 MG [1]): <15% | Vd [2]: 0.052 L | inhibition (OVCAR-3 [3]): Active | Activity [4]: Toxic | Tmax [5]: 4.98 min | IC50 [6]: 0.017 µM | half-life [7]: 42 min | IC50 [8]: 0.066 µM | GI50 (Detroit 562): 0.36 µM | half-life [9]: 78 min | IC50 [10]: 0.011 µM | inhibition (U-87 MG [11]): Active | Cmax [12]: 4.17 µM | T/C (MDA-MB-468 [13]): 52.8% | Body weight loss (MDA-MB-468 [14]): <15% | AUClast [15]: 20459 nM·h | Cmax [16]: 1.36 µM | inhibition at 0.05 µM (U-87 MG [17]): 44% | T/C (MDA-MB-435): 85% | AUC(0-t) [18]: 624 nM·h | Body weight loss (HCT-116 [19]): <15% | inhibition (OVCAR-3 [20]): Active | half-life [21]: 54 min | inhibition (U-87 MG [22]): Active | IC50 [23]: 0.03 µM | Body weight loss (MDA-MB-468 [24]): <15% | T/C (PC-3): 80.8% | T/C (HCT-116 [25]): 98.6% | AUC(0-t) [26]: 406 nM·h | inhibition (U-87 MG [27]): Active
